Published values from different studies.
Protocols differ between the studies behind these lines.
FLT3 D835V: Receptor-type tyrosine-protein kinase FLT3 (FLT3, Homo sapiens, UniProt P36888, D835V)
FLT3 D835Y: Receptor-type tyrosine-protein kinase FLT3 (FLT3, Homo sapiens, UniProt P36888, D835Y)
FLT3 D835H: Receptor-type tyrosine-protein kinase FLT3 (FLT3, Homo sapiens, UniProt P36888, D835H)
FLT3: Receptor-type tyrosine-protein kinase FLT3 (FLT3, Homo sapiens, UniProt P36888)
FLT3 N841I: Receptor-type tyrosine-protein kinase FLT3 (FLT3, Homo sapiens, UniProt P36888, N841I)
FLT3 autoinhibited: Receptor-type tyrosine-protein kinase FLT3, autoinhibited (FLT3, Homo sapiens, UniProt P36888)
FLT3 F691L/ITD: Receptor-type tyrosine-protein kinase FLT3 (FLT3, Homo sapiens, UniProt P36888, F691L/ITD)
FLT3 K663Q: Receptor-type tyrosine-protein kinase FLT3 (FLT3, Homo sapiens, UniProt P36888, K663Q)
FLT3 R834Q: Receptor-type tyrosine-protein kinase FLT3 (FLT3, Homo sapiens, UniProt P36888, R834Q)

With `F[C@@H]1CCN(c2nccc(-c3cnn4ncccc34)n2)C1` the remaining binding was 84% (FLT3 D835V; binding; 1 µM).
With `Nc1ncc2c(n1)-c1c([nH]c3ccc(C#CC4CC4)cc13)CCCC2` the remaining binding was 89% (FLT3 D835Y; binding, competition with immobilised ligand; 1 µM).
For `O=C(c1ccc(Nc2nccc(-c3cc4ccccc4s3)n2)cc1)N1CCC(N2CCCC2)CC1`, the remaining binding was 3.1% (FLT3 D835V; binding, competition with immobilised ligand; 1 µM).
`COc1ncc2cc3ccccc3nc2c1C#N` gave a remaining binding of 89% (FLT3 D835H; cell-free assay, competition with immobilised ligand; 5 µM).
`O=C(NCC1CCOCC1)c1n[nH]cc1NC(=O)c1c(F)cccc1F` gave a remaining binding of 89% (FLT3 D835Y; binding, competition with immobilised ligand; 1 µM).
For `FC(F)(F)c1ccc2c(c1)nc(-c1cccnc1)n2C1CC1`, the remaining binding was 93% (FLT3; cell-free assay, competition with immobilised ligand; 1 µM).
For `C=CC(=O)N1CCC(C(=O)NCC(=O)N2CCN(c3nc(-c4cnc(N)nc4C(F)F)nc(N4CCOCC4)n3)CC2)CC1`, the remaining binding was 61% (FLT3 D835V; binding, competition with immobilised ligand; 1 µM).
The remaining binding of `CN1CCN(c2ccc(Nc3nccc(-c4ccccc4)n3)cc2C(F)(F)F)CC1` is reported as 3.5% (FLT3 N841I; binding; 10 µM).
For `CN(C)c1nccc(-c2cnn3ncccc23)n1`, the remaining binding was 100% (FLT3 autoinhibited; binding; 1 µM).
`O=C(c1ccc(Nc2ncc(Cl)c(-c3ccc(Cl)s3)n2)cc1)N1CCC(N2CCCC2)CC1` has a remaining binding of 1.9% (FLT3 D835V; binding, competition with immobilised ligand; 1 µM).
`C[C@@H](c1ccc(-n2cnc3c(N)ncnc32)cc1)N1CCc2nn(C)c(Cc3ccccc3)c2C1=O` has a remaining binding of 84% (FLT3 autoinhibited; binding, competition with immobilised ligand; 0.1 µM).
For `O=C(NC1CCC1)c1ccc2nc(-c3cccc(NS(=O)(=O)NCCN4CCCCC4)c3)cn2c1`, the remaining binding was 80% (FLT3 F691L/ITD; cell-free assay, competition with immobilised ligand; 10 µM).
With `O=C(c1ccc(Nc2ncc(Cl)c(-c3cc4ccccc4s3)n2)cc1)N1CCC(N2CCCC2)CC1` the remaining binding was 3.4% (FLT3 K663Q; binding, competition with immobilised ligand; 1 µM).
For `CN(C)c1ncnc(-c2ccc3nc(Nc4cc(CN5CCN(C(=O)CC(F)(F)F)CC5)ccn4)[nH]c3c2)c1Cl`, the remaining binding was 42% (FLT3 D835H; cell-free assay, competition with immobilised ligand; 1 µM).
`O=C(NCCCN1CCOCC1)c1ccc(Nc2nccc(-c3cc4ccccc4s3)n2)cc1` gave a remaining binding of 30% (FLT3 D835H; binding, competition with immobilised ligand; 1 µM).
With `O=C(Nc1c[nH]nc1C(=O)NC1CCNCC1)c1cc(F)cc(F)c1` the remaining binding was 100% (FLT3 N841I; binding, competition with immobilised ligand; 1 µM).
With `CNC(=O)[C@@H]1CC[C@@H](n2c(-c3ccc4cnccc4c3)nc3ccc(C(=O)NCc4cccc(C(N)=O)c4)cc32)C1` the remaining binding was 100% (FLT3 R834Q; binding, competition with immobilised ligand; 1 µM).
With `Cc1cnc(Nc2ccc(C(=O)N3CCC(N4CCCC4)CC3)cc2)nc1-c1cc2ccccc2s1` the remaining binding was 18% (FLT3 F691L/ITD; binding, competition with immobilised ligand; 1 µM).
`C[C@@H]1CN(c2ccc3ncc(-c4ccc5[nH]nc(C6CC6)c5c4)n3n2)C[C@H](C)O1` has a remaining binding of 3% (FLT3; binding, competition with immobilised ligand; 0.5 µM).
For `c1cncc(-c2cccc(Nc3nccc(NC4CCCCC4)n3)c2)c1`, the remaining binding was 1.6% (FLT3 D835H; binding, competition with immobilised ligand; 10 µM).
With `COc1cnc(Nc2cccc(S(N)(=O)=O)c2)nc1N1CCN(c2ccccc2)C(=O)C1` the remaining binding was 66% (FLT3 D835Y; binding, competition with immobilised ligand; 1 µM).
For `CCN1CCN(Cc2ccc(C(=O)Nc3ccc(C)c(Oc4ccc5c(c4)CC(=O)N5)c3)cc2C(F)(F)F)CC1`, the remaining binding was 100% (FLT3 D835Y; binding, competition with immobilised ligand; 1 µM).
For `CC1=C(C#N)C(c2ccc3c(c2)c(NC(=O)c2ccccc2C)nn3C)C(C#N)=C(C)N1`, the remaining binding was 100% (FLT3 K663Q; cell-free assay, competition with immobilised ligand; 1 µM).
`C[C@@H]1CCN(c2nccc(-c3cnn4ncccc34)n2)C1` gave a remaining binding of 71% (FLT3 R834Q; binding; 1 µM).
`COc1cnc(Nc2cccc(S(N)(=O)=O)c2)nc1N1CCN(c2ccccc2)CC1` gave a remaining binding of 36% (FLT3 K663Q; binding, competition with immobilised ligand; 1 µM).
For `CN1CCN(c2ccc(Nc3nccc(-c4cccc([N+](=O)[O-])c4)n3)cc2C(F)(F)F)CC1`, the remaining binding was 0% (FLT3 D835V; binding; 10 µM).
With `Cc1cnn2ncc(-c3ccnc(N(C)C)n3)c2c1` the remaining binding was 100% (FLT3 D835H; binding; 1 µM).
`C[C@@H]1CN(c2cc(-c3nn(C)c4ccc(OC5(C)CC5)cc34)ncn2)C[C@H](C)O1` has a remaining binding of 77% (FLT3 autoinhibited; cell-free assay, competition with immobilised ligand; 1 µM).
`c1cnn2ncc(-c3ccnc(N4CCC45COC5)n3)c2c1` gave a remaining binding of 20% (FLT3 D835V; binding; 1 µM).
With `Cc1cc(-n2nc(Cc3cc(F)cc(C(F)(F)F)c3)nc2C)ccc1C(N)=O` the remaining binding was 100% (FLT3; cell-free assay, competition with immobilised ligand; 1 µM).
`N[C@H]1CCN(c2nccc(-c3cnn4ncccc34)n2)C1` gave a remaining binding of 100% (FLT3 K663Q; binding; 1 µM).
`CO[C@H]1CC[C@H](CNc2ccc(S(=O)(=O)NC(=O)c3ccc(N4CCN(CC5=C(c6ccc(Cl)cc6)CC(C)(C)CC5)CC4)cc3Oc3cnc4[nH]ccc4c3)cc2[N+](=O)[O-])CC1` has a remaining binding of 100% (FLT3; cell-free assay, competition with immobilised ligand; 1 µM).
For `COc1ccnn2ncc(-c3ccnc(N(C)C)n3)c12`, the remaining binding was 81% (FLT3 D835V; binding; 1 µM).
For `O=C(Nc1ccc(Oc2ccc(F)cc2)cc1)N1CCc2ncccc2[C@H]1c1ccc(F)cc1`, the remaining binding was 100% (FLT3 autoinhibited; cell-free assay, competition with immobilised ligand; 1 µM).
For `CC1CCCN1c1nccc(-c2cnn3ncccc23)n1` (stereo not shown), the remaining binding was 100% (FLT3 D835Y; binding; 1 µM).
The remaining binding of `CCCOc1ccc([C@@H]2[C@@H](C(=O)O)[C@H](c3ccc4c(c3)OCO4)CN2CC(=O)Nc2c(CC)cccc2CC)cc1` is reported as 88% (FLT3 N841I; cell-free assay, competition with immobilised ligand; 1 µM).
The remaining binding of `O=C(NCCCN1CCOCC1)c1ccc(Nc2ncc(Cl)c(-c3ccc(Cl)s3)n2)cc1` is reported as 5.5% (FLT3 autoinhibited; binding, competition with immobilised ligand; 1 µM).
